Calls of active or inactive are those of the source. No cut-off for these calls is given here.
Test system: Rattus norvegicus
Test: Antiapoptotic activity against osteoblasts in ovariectomized Wistar rat at 0.1 mg/kg after 10 weeks
Type: functional, organism-based
Parameters: dose 0.1 mg/kg
In short: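 After 10 weeks, lumbar vertebrae were removed. Apoptotic osteoblasts were detected by TUNEL staining (Klenow FragEL) in undecalcified, plastic-embedded sections. Values are means ± S.D.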

C[C@]12CC[C@@H]3c4ccc(O)cc4CC[C@H]3[C@@H]1CC[C@@H]2O
Activity: Active

Source: ChEMBL document CHEMBL1156469 (2007)
